Compounds with a hit are over-represented: about 3.5% of the library has one in this group of screens.
MEKK2wt PB1 HTS: raises or lowers MEK5 binding to wildtype human MEKK2 PB1 domain; binding response (% of control), % at 10 µM; Q9Y2U5; bead flow cytometry, Alexa488-MEK5 binding to MEKK2 WT; actives lie on both sides; AID 1531; 290,000 tested, 1.1% active; in the data active means binding response below about 67% or above about 130%
MEKK3 PB1 HTS: modulators (inhibitors or enhancers) of MEK5 binding to human MEKK3 PB1 domain; Q99759; bead-based flow cytometry, Alexa488-MEK5 binding to MEKK3; actives lie on both sides; 0 = blocked by unlabeled MEK5, 100 = vehicle; binding response (% of control), % at 10 µM; 290,000 tested, 1.4% active;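 active means binding response more than 3 SD above or below the average of its plate-row segment, actives on both sides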;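 further: Alexa488 bead fluorescence after subtracting the streptavidin-only scavenger bead signal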
WT yeast gro inh: growth inhibition of WT yeast, mitochondrial fusion screen | mitochondrial fusion phenotypic screen, WT strain | inhibition, % at 10 µM | 190,000 tested, 2.1% active; in the data active means inhibition above about 58%; tested in S. cerevisiae
ABCB1 inh: inhibitors of human ABCB1 transporter, ABCG2 counter-screen | CCRF-Adr cells, JC-1 efflux, flow cytometry | inhibition, % at 6.6 µM | 190,000 tested, 0.067% active | AID 1326; in the data active means inhibition above about 40%;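 further: 0% = vehicle and 100% = reference inhibitor; higher value means more JC-1 retained so stronger ABCB1 efflux block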
Target sequence (P08183 whole entry, looked up): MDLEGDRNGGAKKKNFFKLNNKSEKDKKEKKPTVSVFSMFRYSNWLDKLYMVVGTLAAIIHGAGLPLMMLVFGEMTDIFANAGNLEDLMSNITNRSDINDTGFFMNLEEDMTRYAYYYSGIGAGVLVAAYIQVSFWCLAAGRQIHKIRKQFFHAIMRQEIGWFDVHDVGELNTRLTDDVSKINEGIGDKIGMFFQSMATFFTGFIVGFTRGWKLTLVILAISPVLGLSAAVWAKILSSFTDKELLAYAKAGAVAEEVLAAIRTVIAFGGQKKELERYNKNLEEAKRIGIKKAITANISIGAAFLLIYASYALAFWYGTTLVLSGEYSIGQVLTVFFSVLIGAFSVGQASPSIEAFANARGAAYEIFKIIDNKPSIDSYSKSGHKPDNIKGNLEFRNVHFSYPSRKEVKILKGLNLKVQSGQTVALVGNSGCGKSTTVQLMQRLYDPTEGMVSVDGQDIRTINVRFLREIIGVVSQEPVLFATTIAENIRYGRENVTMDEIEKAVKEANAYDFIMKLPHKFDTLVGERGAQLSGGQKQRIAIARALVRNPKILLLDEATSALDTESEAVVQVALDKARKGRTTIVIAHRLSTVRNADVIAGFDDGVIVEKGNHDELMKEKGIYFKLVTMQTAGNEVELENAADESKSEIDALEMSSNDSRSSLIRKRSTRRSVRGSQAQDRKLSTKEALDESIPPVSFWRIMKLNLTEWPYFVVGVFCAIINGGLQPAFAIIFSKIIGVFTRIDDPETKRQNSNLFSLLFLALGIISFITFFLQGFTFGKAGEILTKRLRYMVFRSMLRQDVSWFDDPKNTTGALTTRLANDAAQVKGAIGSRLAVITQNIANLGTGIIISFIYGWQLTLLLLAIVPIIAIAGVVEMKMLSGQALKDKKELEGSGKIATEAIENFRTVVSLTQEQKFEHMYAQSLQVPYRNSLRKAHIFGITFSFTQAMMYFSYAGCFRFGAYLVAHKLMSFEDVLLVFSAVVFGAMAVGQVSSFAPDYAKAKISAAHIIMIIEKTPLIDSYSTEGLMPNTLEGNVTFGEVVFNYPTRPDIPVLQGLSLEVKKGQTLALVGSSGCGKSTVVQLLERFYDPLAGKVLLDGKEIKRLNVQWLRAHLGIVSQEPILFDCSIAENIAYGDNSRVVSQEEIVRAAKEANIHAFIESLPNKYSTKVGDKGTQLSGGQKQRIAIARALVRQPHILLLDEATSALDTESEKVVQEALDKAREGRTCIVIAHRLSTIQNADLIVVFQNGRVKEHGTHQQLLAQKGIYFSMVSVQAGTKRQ
MEKK2 mut-MEK5: signal of MEK5 binding to mutant human MEKK2 PB1 domain; bead flow cytometry, Alexa488-MEK5 binding to MEKK2 mutant; percent response, % at 10 µM; 290,000 tested, 0.35% active; AID 1530; in the data active means percent response above about 24%, passing the limit was not always enough
ABCG2 block: human ABCG2 inhibition, ABCB1 as counter-screen. Q9UNQ0. IgMXP3 cells, JC-1 efflux, flow cytometry. inhibition, % at 6.6 µM. 190,000 tested, 0.1% active. AID 1325;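 active means inhibition above 80%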;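 further: 0% = DMSO and 100% = nicardipine control wells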
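Test system: ABCG2 IgMXP3 and barcoded ABCB1 CCRF-Adr cell mix; Schedule: cells with compound and JC-1, 10 min at 25 °C, rotating, no wash; Technique: flow cytometry of retained JC-1 fluorescence; Measure: % inhibition of efflux relative to nicardipine and DMSO; Controls: nicardipine high and DMSO low controls.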
MEKK2wt confirm: raises or lowers MEK5 binding to wildtype human MEKK2, retest | shares compounds with MEKK3 PB1 HTS | bead flow cytometry, Alexa488-MEK5 binding to MEKK2 WT; actives lie on both sides | binding response (% of control), % at 10 µM | 5,900 tested, 2.4% active | AID 1892; in the data active means binding response below about 16% or above about 210%; inactive means in between
MEKK2mut-MEK5: signal of MEK5 binding to mutant human MEKK2, retest; shares compounds with MEKK3 PB1 HTS; 5,900 tested, 2% active; percent response, % at 10 µM; bead flow cytometry, Alexa488-MEK5 binding to MEKK2 mutant; in the data active means percent response mostly above about 71%, no sharp cut-off; inactive means mostly below about 38%;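 further: higher means compound restores mutant binding toward wildtype level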
MEKK3-MEK5 inh: confirmation of inhibitors of MEK5 binding to human MEKK3; shares compounds with MEKK3 PB1 HTS; bead flow cytometry, Alexa488-MEK5 binding to MEKK3; active compounds read low; binding response (% of control), % at 10 µM; 5,900 tested, 1.8% active;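 active means binding response below 72% of control, or above a set upper limit, though filed actives all read lower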;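 further: 100% = DMSO only wells and 0% = binding blocked by excess unlabeled MEK5; lower values mean stronger disruption of MEK5 binding to MEKK3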
* hit, by the source's call; . = no result given; + = active, no number; [ ] = another dose, or the depositor's remark.

SMILES	MEKK2wt PB1 HTS	MEKK3 PB1 HTS	WT yeast gro inh	ABCB1 inh	MEKK2 mut-MEK5	ABCG2 block	MEKK2wt confirm	MEKK2mut-MEK5	MEKK3-MEK5 inh
Cc1ccccc1C(=O)N1CCC(C(=O)Nc2ccc(S(=O)(=O)N3CCCCC3)cc2)CC1	107	104	.	.	3	.	.	.	.
CCOc1cc(/C=N/NC(=O)CSc2nnc(C)s2)ccc1OCc1ccccc1Cl	101	132*	-2	2	-1	8	106	3	102
Cc1ccc(Nc2ncc3c(n2)CC(C)(C)CC3=O)cc1	103	102	-1	0	4	5	.	.	.
O=C(COC(=O)c1cc(=O)[nH]c2ccccc12)c1cccs1	105	98	-4	0	-6	3	.	.	.
Cc1ccc2cc(/C=C3\N=C(c4ccccc4)OC3=O)c(N3CCOCC3)nc2c1	28*[inhibitor]	75*[inhibitor]	-5	2	-11	9	57	-22	93
CCN(CC)c1ccc(C(=O)NC(=S)N2CCN(Cc3ccc4c(c3)OCO4)CC2)cc1	107	145*	25	1	-1	4	101	0	102
CN(C)CCCN(C(=O)c1cc2ccccc2oc1=O)c1nc2c(F)cccc2s1	108	103	-5	2	14	2	.	.	.
CC1=CC(C)(C)N(C(=O)CCl)c2cc(C)ccc21	92	96	-29	1	0	2	.	.	.
O=C(CCCN1C(=O)c2cccc3cccc(c23)C1=O)Nc1ccon1	105	104	-4	1	0	26	.	.	.
Cc1cc(-c2ccccc2)c2c(n1)sc1c(O)cc(=O)[nH]c12	95	93	.	.	-5	.	.	.	.
CCC(CC)NC(=O)CON=C1c2ccccc2-c2ccccc21	107	146*	-6	1	0	4	99	-2	102
S=C(NCCCN1CCOCC1)Nc1ccc(Cl)c(Cl)c1	109	63*[inhibitor]	2	-1	0	-4	89	-9	79
S=c1[nH]nc(-c2ccc(Cl)cc2Cl)n1-c1ccc2c(c1)OCCO2	99	97	.	.	2	.	.	.	.
O=c1c2c3c(sc2nc2n1CCCCC2)CCCCC3	97	102	8	0	2	4	.	.	.
O=C(CSc1nnc(COc2ccccc2)o1)NCCc1ccccc1	111	102	-4	2	3	4	.	.	.
CCCCCc1cc(=O)oc2c(C(CCN3CCCCC3)c3ccc(OC)cc3)c(OC)cc(OC)c12 (stereo not drawn)	164*	120	.	.	67*	.	208*	47	107
NC(=O)COC(=O)c1ccccc1OCc1ccccc1Cl	640*	125	-6	1	457*	49	102	3	103
CCC(=O)Nc1cccc(C2=NOC3(C2)C[C@H](C(N)=O)N(C(=O)CC#N)C3)c1 (stereo partly drawn)	95	78*[inhibitor]	.	.	-2	.	80	-14	79
CC(C)N(C(=O)COC(=O)c1cccc(N(C)C)c1)c1ccccc1	100	104	.	.	2	.	.	.	.
O=C(c1ccc2snnc2c1)N1CCN(c2ccccn2)CC1	103	101	4	1	3	12	.	.	.
Cc1cc(N2CCN(C)CC2)nc2ccc(NC(=S)NCCCN3CCc4ccccc4C3)cc12	173*	117	10	0	44	3	142	25	102
COc1ccc(/C=C/C(=O)Nc2cc(S(=O)(=O)N3CCCCC3)ccc2N2CCCCC2)cc1OC	106	104	13	1	1	3	.	.	.
Cc1ccc(OCC(=O)Nc2ccc(NC(=O)c3ccccc3)c(C)c2)cc1	95	98	.	.	-5	.	.	.	.
CCOC(=O)[C@@H]1[C@H]2COc3ccccc3[C@H]2N2C(=O)N(c3ccccc3)C(=O)[C@]12C	99	101	.	.	0	.	.	.	.
CCOC(=O)CN1C(=O)C(O)(CC(=O)c2cccc(OC)c2)c2ccccc21 (stereo not drawn)	106	105	11	-6	9	-5	.	.	.
SMILES	MEKK2wt PB1 HTS	MEKK3 PB1 HTS	WT yeast gro inh	ABCB1 inh	MEKK2 mut-MEK5	ABCG2 block	MEKK2wt confirm	MEKK2mut-MEK5	MEKK3-MEK5 inh
COc1ccc(N2C(=O)/C(=C/c3ccc([N+](=O)[O-])cc3)C=C2c2ccccc2)cc1	-10*	76*[inhibitor]	11	0	-6	1	88	-5	91
Cc1nn2c(N)csc2nc1=O	69*[inhibitor]	62*[inhibitor]	13	1	-6	3	59	-24	51*
O=C(Cc1ccc(F)cc1)N1CCOCC1	110	110	.	.	15	.	.	.	.
Cc1ccc2c(c1)c1c3n2CCN(CC#N)C3CCC1 (stereo not drawn)	103	103	.	.	1	.	.	.	.
COc1cccc(-c2nc(CS(=O)(=O)CC(=O)N3CCc4ccccc4C3)c(C)o2)c1	-3.0*[inhibitor]	1.0*[inhibitor]	1	0	-19	3	101	1	103
Cc1ccc(C)c(NC(=O)C2CCCN(c3cnccn3)C2)c1 (stereo not drawn)	99	100	.	.	1	.	.	.	.
CCCCC(=O)NC(=S)Nc1ccc(NC(=O)C(C)C)c(OC)c1	87	83	-7	1	-7	8	.	.	.
COC(=O)CC1C(=O)NCCN1C(=O)Nc1ccc(Cl)cc1 (stereo not drawn)	2.0*[inhibitor]	95	10	0	-38	0	97	1	107
COc1ccc(-c2cc(=O)oc3cc(OC(C)C(=O)NCCCn4ccnc4)ccc23)cc1 (stereo not drawn)	104	102	.	.	2	.	.	.	.
O=C(Cn1nc(-c2ccccc2Cl)ccc1=O)Nc1ccc(Br)cc1	.	140*	48	2	+	18	103	0	104
O=C(Nc1ccc(Cl)c(Cl)c1)N1N=CCC1c1ccccc1 (stereo not drawn)	116	133*	68	2	0	19	100	0	101
O=C(O)c1ccc(CP(=O)(c2ccccc2)c2ccccc2)cc1	123	122*	.	.	11	.	105	5	105
C/C(=N\NC(=O)CNC(=O)C(c1ccccc1)c1ccccc1)c1ccc(C(C)(C)C)cc1	108	162*	-6	0	1	2	106	-1	98

Bioassay records: PubChem BioAssay, several laboratories
